Series [1] in a line: Octanol-phosphate buffer partition coefficient, log D of the compound at pH 7.4. The class given is physicochemical. The procedure, abridged: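 Compound was shaken 30 min in equal volumes of n-octanol and phosphate-buffered saline at pH 7.4, then centrifuged at 3000 rpm for 10 min. Each layer was assayed by LC/MS, and log D was taken from the partition ratio.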
Series [2] in a line: Solubility in water at pH 6.8. It is filed as physicochemical.
Series [3] has as its system Candida albicans. Kind of series: Antifungal activity against FLCZ-susceptible Candida albicans ATCC 90028 assessed as concentration required to 80% growth inhibition using alamar blue staining after 18 to 72 hrs by microdilution method. It is filed as functional. Summed up:
(§1)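 Serial broth microdilution in YPD medium (1% yeast extract, 2% peptone, […]). Starting cell density (1 × 10³–1 × 10⁴ cells/mL) and incubation time (18–72 h) were set per strain by growth speed. MIC-1 is the lowest drug concentration giving 80% growth inhibition relative to the drug-free control.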
On the technique in general: The colour change of resazurin is a common sign of viable cells or microbes.

For series [4], the system named is Candida albicans. The series can be described thus: Antifungal activity against FLCZ-resistant Candida albicans ATCC MYA-573 assessed as concentration required to 80% growth inhibition using alamar blue staining after 18 to 72 hrs by microdilution method. The class given is functional. Summed up:
as §1

Series [5] relates to Nakaseomyces glabratus. Kind of series: Antifungal activity against Candida glabrata ATCC 48435 assessed as concentration required to 80% growth inhibition using alamar blue staining after 18 to 72 hrs by microdilution method. It is filed as functional. Summed up: (§2)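 Serial dilution in YPD medium (1% yeast extract, 2% peptone, […]), incubated at 37 °C. Inoculum was 1×10³–1×10⁴ cells/mL and incubation 18–72 h, both chosen per strain. MIC-1 is the lowest concentration giving 80% inhibition relative to a drug-free control.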

Series [6] relates to Candida tropicalis. Kind of series: Antifungal activity against Candida tropicalis ATCC 44508 assessed as concentration required to 80% growth inhibition using alamar blue staining after 18 to 72 hrs by microdilution method. It is filed as functional. As to conditions: read-out: MIC. The procedure, abridged: as §2
Series [7] relates to Pichia kudriavzevii. The series can be described thus: Antifungal activity against Candida krusei ATCC 44507 assessed as concentration required to 80% growth inhibition using alamar blue staining after 18 to 72 hrs by microdilution method. The class given is functional. The procedure, abridged: as §2
Series [8] relates to Saccharomyces cerevisiae. The series can be described thus: Antifungal activity against Saccharomyces cerevisiae YPH500 assessed as concentration required to 50% growth inhibition using alamar blue staining after 18 to 72 hrs by microdilution method. It is filed as functional. The procedure, abridged: (§3)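 Serial broth microdilution in RPMI 1640 with 0.165 M MOPS. Inoculum was 1×10³–1×10⁴ cells/mL and incubation ran 18–72 h, both set per strain by growth rate, at 30 °C. MIC-2 is the lowest drug concentration giving 50% growth inhibition versus a drug-free control.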

For series [9], the system named is Candida albicans. Kind of series: Antifungal activity against Candida albicans ATCC 24433 assessed as concentration required to 50% growth inhibition using alamar blue staining after 18 to 72 hrs by microdilution method. It is filed as functional. Summed up:
as §3

Series [10] concerns Nakaseomyces glabratus. Kind of series: Antifungal activity against Candida glabrata ATCC 48435 assessed as concentration required to 50% growth inhibition using alamar blue staining after 18 to 72 hrs by microdilution method. It is filed as functional. Summed up: as §3
Series [11] deals with Candida tropicalis. Kind of series: Antifungal activity against Candida tropicalis IAM 4965 assessed as concentration required to 50% growth inhibition using alamar blue staining after 18 to 72 hrs by microdilution method. The class given is functional. Summed up: as §3
For series [12], the system named is Pichia kudriavzevii. The series can be described thus: Antifungal activity against Candida krusei ATCC 44507 assessed as concentration required to 50% growth inhibition using alamar blue staining after 18 to 72 hrs by microdilution method. The class given is functional. The procedure, abridged:
as §3

The nature of series [13]: Metabolic stability in human liver microsomes at 1 uM after 30 mins. The class given is ADME, Microsome. Conditions: read-out: Stability. Summed up: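 Compound was preincubated with human liver microsomes (0.5 mg/mL protein) in sodium phosphate buffer pH 7.4 for 20 min at 37 °C. NADPH started the reaction, and MeOH stopped it after 30 min. Samples were centrifuged at 4 °C, and parent loss was quantified by LC/MS/MS.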

Series [14] deals with Candida albicans. The series can be described thus: Antifungal activity against FLCZ-susceptible Candida albicans ATCC 90028 assessed as reduction of beta-1,6-glucan level after 3 hrs by [14C]-glucose incorporation assay. It is filed as functional, organism-based. Summed up:
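Exponentially growing cells suspended in RPMI 1640 to absorbance ~0.7 at 595 nm; drug and [14C]-glucose added, incubated 30 °C with occasional shaking. After 3 h, cells heated in 3% NaOH at 80 °C for 1 h; mannan taken from supernatant by Fehling's reaction; insoluble residue digested with Zymolyase 100T overnight; radioactivity per fraction measured. Tested 0.016–4 µg/mL.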

Series [15] concerns Candida albicans. Kind of series: Antifungal activity against FLCZ-susceptible Candida albicans ATCC 90028 assessed as reduction of beta-1,3-glucan level up to 4 ug/ml after 3 hrs by [14C]-glucose incorporation assay. It is filed as functional, organism-based. The procedure, abridged: (§4)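 Exponentially growing cells were suspended in RPMI 1640 to about 0.7 A595, then drug (0–4 µg/mL) and [14C]-glucose were added. Incubation was 3 h at 30 °C with occasional shaking. Cells were heated in 3% NaOH at 80 °C for 1 h. Mannan was taken from the supernatant by Fehling's reaction, and the insoluble residue was digested overnight with Zymolyase 100T. β-1,3-glucan counts were obtained as glucan minus β-1,6-glucan.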

Series [16] deals with Candida albicans. The series can be described thus: Antifungal activity against FLCZ-susceptible Candida albicans ATCC 90028 assessed as reduction of chitin level up to 4 ug/ml after 3 hrs by [14C]-glucose incorporation assay. It is filed as functional, organism-based. Summed up: as §4
The test system of series [17] is Candida albicans. Kind of series: Antifungal activity against FLCZ-susceptible Candida albicans ATCC 90028 assessed as reduction of mannan level up to 4 ug/ml after 3 hrs by [14C]-glucose incorporation assay. It is filed as functional, organism-based. The procedure, abridged:
as §4

The logD is the decadic logarithm of the distribution of all forms, ionised or not, between an organic phase and buffer at a given pH. Higher therefore signals a more lipophilic compound. By solubility is commonly meant how much of the substance goes into solution per volume. Low readings indicate a poorly soluble substance, high ones a readily soluble substance. What is called MIC is the least concentration at which growth counts as inhibited.

Structures are written as SMILES. In brackets after ≈: the same amount, converted by molar mass. Activity calls are given as the source filed them. The calls are words filed in the database; no cut-off is given here. Where only a bound is given, the exact number is not on record here.

The molecule `Cc1c(-c2ccccc2)c(N2CC[C@H](N(C)C)C2)c2oc(C3CC3)nc2c1C#N` had a logD in series [1] of 3.9. This molecule returned a solubility in series [2] of 10 µg/mL (≈ 25.9 µM). The minimal inhibitory concentration (MIC) in series [3] worked out at 0.063 µg/mL (≈ 0.163 µM); in [4], 0.063 µg/mL (≈ 0.163 µM); in [5] it was 0.032 µg/mL (≈ 0.0828 µM); in series [6] it was 0.032 µg/mL (≈ 0.0828 µM); in [7], 0.125 µg/mL (≈ 0.323 µM).
Regarding `Cc1c(-c2ccccc2)c(N2CC[C@H](N(C)C)C2)c2[nH]c(C(C)(C)C)nc2c1C#N`, the MIC in [8] was 0.5 µg/mL (≈ 1.25 µM); in series [9], 4 µg/mL (≈ 9.96 µM); in series [10], 0.5 µg/mL (≈ 1.25 µM); in series [11], 2 µg/mL (≈ 4.98 µM); in series [12], over 16 µg/mL. This molecule had a logD in series [1] of 4.7. The molecule also had a solubility in series [2] of 8 µg/mL (≈ 19.9 µM). Also, the remaining at 0.5 h, 1 µM in [13] was 21%.
In the case of `Cc1c(-c2ccccc2)c(N2CC[C@H](N(C)C)C2)c2oc(N)nc2c1C#N`, in [1], the logD is 3.3. The solubility in [2] stood at 18 µg/mL (≈ 49.8 µM). The minimal inhibitory concentration (MIC) in series [3] worked out at 1 µg/mL (≈ 2.77 µM); in series [4], 2 µg/mL (≈ 5.53 µM); in [5] it was 0.125 µg/mL (≈ 0.346 µM); in series [6], 0.5 µg/mL (≈ 1.38 µM); in [7] it was 2 µg/mL (≈ 5.53 µM).
`Cc1c(-c2ccccc2)c(N2CC[C@H](N(C)C)C2)c2oc(C3=CCCC3)nc2c1C#N` returned a logD in series [1] of 5.2. Besides, the solubility in series [2] was under 2 µg/mL. Further, the MIC in [3] was 4 µg/mL (≈ 9.7 µM); in [4], 4 µg/mL (≈ 9.7 µM); in series [5], 0.5 µg/mL (≈ 1.21 µM); in [6], 1 µg/mL (≈ 2.42 µM); in series [7], 16 µg/mL (≈ 38.8 µM).
Regarding `Cc1c(-c2ccccc2)c(N2CC[C@H](N(C)C)C2)c2oc(C(C)(C)C)nc2c1C#N.Cl`, the MIC in [8] is at most 0.016 µg/mL; in [9], 4 µg/mL; in series [10], at most 0.016 µg/mL; in series [11], 0.063 µg/mL; in series [12] it was 4 µg/mL; in [3], 0.063 µg/mL. The MIC in [4] was found to be 0.125 µg/mL; in [5], 0.063 µg/mL; in series [6] it was 0.032 µg/mL; in series [7] it was 2 µg/mL. This molecule also yielded a pH-dependent lipophilicity (logD) in series [1] of 4.6. In series [2], this molecule gave a solubility of 5 µg/mL. In addition, the remaining at 0.5 h, 1 µM in [13] turned out to be 6%.
In series [1], `Cc1nc2c(C#N)c(C)c(-c3ccccc3)c(N3CC[C@H](N(C)C)C3)c2o1` came in with a pH-dependent lipophilicity (logD) of 3.3. The same molecule displayed a solubility in series [2] of 120 µg/mL (≈ 333 µM). Moreover, the MIC worked out at 2 µg/mL (≈ 5.55 µM) in [3]; 2 µg/mL (≈ 5.55 µM) in series [4]; 0.25 µg/mL (≈ 0.694 µM) in [5]; 0.25 µg/mL (≈ 0.694 µM) in [6]; 4 µg/mL (≈ 11.1 µM) in series [7].
As for `CN[C@H]1CCN(c2c(-c3ccccc3)c(C)c(C#N)c3nc(C(C)(C)C)oc23)C1.Cl`, the MIC in [8] is 0.125 µg/mL; in series [9] it was 16 µg/mL; in series [10], 0.125 µg/mL; in series [11], 0.25 µg/mL; in [12], over 16 µg/mL; in [3], 0.25 µg/mL. Also, the MIC in series [4] was 0.25 µg/mL; in series [5] it was 0.125 µg/mL; in [6], 0.063 µg/mL; in series [7] it was over 4 µg/mL. The molecule also registered a logD in [1] of 3.4. This molecule also returned a solubility in series [2] of 120 µg/mL. Further, in series [13], the remaining at 0.5 h, 1 µM turned out to be 54%. In series [14], the Activity entry is “Dose-dependent effect”. For the same molecule, the outcome in [15], in [16] and in [17] was inactive.
Regarding `OC(Cn1cncn1)(Cn1cncn1)c1ccc(F)cc1F` [FLUCONAZOLE], the minimal inhibitory concentration (MIC) in series [8] was 4 µg/mL (≈ 13.1 µM); in series [9], 0.25 µg/mL (≈ 0.816 µM); in [10], 2 µg/mL (≈ 6.53 µM); in series [11], 0.25 µg/mL (≈ 0.816 µM); in series [12], 16 µg/mL (≈ 52.2 µM); in series [3], 0.25 µg/mL (≈ 0.816 µM). Moreover, the MIC in [4] was over 128 µg/mL; in series [5], 16 µg/mL (≈ 52.2 µM); in series [6], 0.5 µg/mL (≈ 1.63 µM); in [7], 32 µg/mL (≈ 104 µM). The solubility in series [2] is over 2000 µg/mL.

For the origin of these results see ChEMBL document CHEMBL1268918, “1,3-Benzoxazole-4-carbonitrile as a novel antifungal scaffold of β-1,6-glucan synthesis inhibitors” (Bioorg Med Chem, 2010).
